Where no end group is shown, it is not given here. [ ]: non-standard residue; d: D form. pY = N[C@@H](Cc1ccc(OP(=O)(O)O)cc1)C(=O)O
Experiments:
Syk (platelet) = Syk (platelet) (UniProt P43405); assay: biotinylated peptide pull-down, Syk blot; conditions: reference: pY7 31-mer peptide; sites T9
[1] = system: single C-terminal SH2 domain of Syk; assay: Tryptophan fluorescence titration, Syk C-terminal SH2; assay type: binding; conditions: same concentration range as tandem SH2 titration; pH 7.5
[2] = target: dually phosphorylated peptide based on the human FcRγ-chain ITAM, biotinylated (human) (UniProt P30273); assay: SPR
Sequence of dually phosphorylated peptide based on the human FcRγ-chain ITAM, biotinylated (human) (P30273 54-82): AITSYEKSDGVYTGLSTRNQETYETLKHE

Syk N-SH2 domain = Syk N-SH2 domain (Homo sapiens, UniProt P43405); assay: Surface plasmon resonance, binding of Syk N-SH2 to immobilised peptide; conditions: SPR, 25°C, pH 7.4, SH2 domain 0-80μM
Syk C-SH2 domain = Syk C-SH2 domain (Homo sapiens, UniProt P43405); assay: Surface plasmon resonance, binding of Syk C-SH2 to immobilised peptide; conditions: SPR, 25°C, pH 7.4, SH2 domain 0-80μM
[3] = target: tandem SH2 domains of Syk (Homo sapiens, UniProt P43405); assay: Surface plasmon resonance, binding of Syk tandem SH2 to immobilised peptide; conditions: SPR, 25°C, pH 7.4, SH2 domains 0-80μM
[4] = system: GPVI and FcRγ-chain with mutated C-terminal ITAM tyrosine; assay type: cell-based; conditions: 10 μg/ml collagen, 6 hrs, 37°C; three separate experiments
Summary of the method: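 DT40 chicken B-cells (RPMI, 10% FBS, 1% chicken serum, 50μM β-mercaptoethanol) electroporated (350V, 500μF) with 2μg/ml each of GPVI and Myc-tagged FcRγ construct, 20μg NFAT-luciferase reporter and 2μg pEF6-lacZ. Live cells counted by trypan blue 20 h post-transfection. Luciferase normalised to β-galactosidase (triplicate readings), expressed as % wild-type response. Surface expression checked by anti-Myc flow cytometry.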

GPVI = conditions: cross-linking of GPVI; ref [8],[9]; cited from earlier work
[5] = target: Syk tandem SH2 domains (GST fusion protein); assay: other fluorescence titration
CLEC-2 = conditions: cross-linking of CLEC-2; ref [4],[6]; cited from earlier work

Molecule: CLEC-2 cytoplasmic tail, 1-31 (from UniProt Q9P126) pY7 pT9 31-mer peptide
- binding against the reference (Syk (platelet)): same

Molecule: tyrosine phosphorylated CLEC-2 peptide: phosphorylated peptide based on the first 13 amino acids of the CLEC-2 tail, which includes the conserved MQDEDGYxxL sequence (MQDEDG[pY]ITLNIK; also: biotin, end not given here)
- binding to single C-terminal SH2 domain, tryptophan fluorescence [1]: unable to detect binding

Molecule: Syk tandem SH2 domains (GST fusion protein) (domain or fragment)
- Kd [2]: 0.02 µM

Molecule: Syk N-terminal SH2 domain (GST fusion protein) (domain or fragment)
- Kd [2]: 19.7 µM

Molecule: non-phosphorylated CLEC-2 peptide: corresponding nonphosphorylated 13 amino acid peptide (MQDEDGYITLNIK; also: biotin, end not given here)
- detectable binding, N-SH2 (Syk N-SH2 domain): No detectable binding
- detectable binding, C-SH2 (Syk C-SH2 domain): No detectable binding
- detectable binding, tandem SH2 [3]: No detectable binding

Molecule: collagen
- NFAT activation by collagen, C-terminal ITAM tyrosine mutant [4]: abolished
- phosphorylation of FcRγ-chain ITAM tyrosines (GPVI): Src kinase-dependent phosphorylation of two conserved tyrosines

Molecule: Syk C-terminal SH2 domain (GST fusion protein) (domain or fragment)
- Kd [2]: 1.7 µM

B1: tyrosine-phosphorylated peptide based on the first 13 amino acids of the CLEC-2 cytosolic tail, biotinylated (peptide)
peptide: MQDEDG[pY]ITLNIK
modifications: also: biotinylated, end not given here
- Kd [5]: 5.7 µM

B2: podoplanin: transmembrane protein podoplanin (protein, UniProt Q86YL7 23-162, looked up)
Podoplanin: ASTGQPEDDTETTGLEGGVAMPGAEDDVVTPGTSEDRYKSGLTTLVATSVNSVTGIRIEDLPTSESTVHAQEQSPSATASNVATSHSTEKVDGDTQTTVEKDGLSTVTLVGIIVGVLLAIGFIGAIIVVVMRKMSGRYSP
- platelet aggregation and secretion (CLEC-2): powerful platelet aggregation and secretion
